Activity calls are given as the source filed them. The rule behind the calls is not given here.
Columns and labels:
[1] = Intrinsic clearance in rat liver microsomes; type: ADME, Microsome
[2] = Clearance in Sprague-Dawley rat at 1 mg/kg, iv measured up to 24 hrs by HPLC analysis; type: ADME, organism-based; conditions: in vivo
[3] = Intrinsic clearance in human liver microsomes; type: ADME, Microsome
[4] = (§1) In vivo protein occupancy at BTK in Wistar Han rat spleen at 10 mg/kg, po measured after 5 hrs relative to control; type: functional
How it was run: (§2)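 BTK occupancy measured in spleen homogenates of female rats 5 h after a single 10 mg kg^-1 oral dose, relative to the respective vehicle control. Single-animal values, mean ± SD.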

[5] = target: T1, Tyrosine-protein kinase BTK (Homo sapiens, UniProt Q06187); assay: Inhibition of BTK in human whole blood assessed as reduction in polyclonal anti-IgM antibody/human IL4-stimulated CD69 cell surface expression on B cells incubated for 16 hrs by FACS analysis; type: tissue-based
[6] = target: T1, Tyrosine-protein kinase BTK; assay: Inhibition of full length human unphosphorylated BTK using FITC-Ahx-TSELKKVVALYDYMPMNAND-NH2 as substrate incubated for 60 mins in presence of ATP at Km concentration
[7] = Terminal plasma concentration in ovalbumin-immunized C57Bl6 mouse at 20 mg/kg, po administered 2 h prior to OVA immunization and measured after 5 hrs; type: ADME, organism-based; conditions: read-out: Cp(T)
How it was run: (§3)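 Terminal blood drug concentrations taken in the mouse reverse passive Arthus study (i.v. OVA plus intradermal IgG anti-OVA), after a single oral dose of 6, 20 or 60 mg/kg given 2 h before induction, sampled 5 h after dosing.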

[8] = target: T1, Tyrosine-protein kinase BTK; assay: Inhibition of BTK in vitamin D3 differentiated human THP1 cells assessed as inhibition of FCgammaR-induced IL8 production measured after 24 hrs by immunoblot analysis
Mus musculus [9] = assay: […] activity in ovalbumin-immunized po dosed C57Bl6 mouse assessed as reduction in skin swelling administered 2 h prior to OVA immunization and measured after 5 hrs by caliper method; type: functional, organism-based; conditions: dose mg/kg 6-60, time 2.0 hrs
How it was run: (§4)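 Mouse reverse passive Arthus reaction: acute FcγR-dependent hypersensitivity induced by intravenous ovalbumin antigen followed by intradermal polyclonal IgG anti-OVA antibody. Single oral dose given 2 h before induction; skin swelling measured 5 h after dosing, compared with vehicle control (SD shown).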

[10] = Terminal plasma concentration in ovalbumin-immunized C57Bl6 mouse at 6 mg/kg, po administered 2 h prior to OVA immunization and measured after 5 hrs; type: ADME, organism-based; conditions: read-out: Cp(T); how it was run: as §3
[11] = Terminal plasma concentration in ovalbumin-immunized C57Bl6 mouse at 60 mg/kg, po administered 2 h prior to OVA immunization and measured after 5 hrs; type: ADME, organism-based; conditions: read-out: Cp(T); how it was run: as §3
[12] = Clearance in Sprague-Dawley rat at 3 mg/kg, po measured up to 24 hrs by HPLC analysis; type: ADME, organism-based; conditions: in vivo
[13] = target: T2, Tyrosine-protein kinase JAK3 (Homo sapiens) (UniProt P52333); assay: Inhibition of JAK3 (unknown origin)
T2 sequence (whole entry): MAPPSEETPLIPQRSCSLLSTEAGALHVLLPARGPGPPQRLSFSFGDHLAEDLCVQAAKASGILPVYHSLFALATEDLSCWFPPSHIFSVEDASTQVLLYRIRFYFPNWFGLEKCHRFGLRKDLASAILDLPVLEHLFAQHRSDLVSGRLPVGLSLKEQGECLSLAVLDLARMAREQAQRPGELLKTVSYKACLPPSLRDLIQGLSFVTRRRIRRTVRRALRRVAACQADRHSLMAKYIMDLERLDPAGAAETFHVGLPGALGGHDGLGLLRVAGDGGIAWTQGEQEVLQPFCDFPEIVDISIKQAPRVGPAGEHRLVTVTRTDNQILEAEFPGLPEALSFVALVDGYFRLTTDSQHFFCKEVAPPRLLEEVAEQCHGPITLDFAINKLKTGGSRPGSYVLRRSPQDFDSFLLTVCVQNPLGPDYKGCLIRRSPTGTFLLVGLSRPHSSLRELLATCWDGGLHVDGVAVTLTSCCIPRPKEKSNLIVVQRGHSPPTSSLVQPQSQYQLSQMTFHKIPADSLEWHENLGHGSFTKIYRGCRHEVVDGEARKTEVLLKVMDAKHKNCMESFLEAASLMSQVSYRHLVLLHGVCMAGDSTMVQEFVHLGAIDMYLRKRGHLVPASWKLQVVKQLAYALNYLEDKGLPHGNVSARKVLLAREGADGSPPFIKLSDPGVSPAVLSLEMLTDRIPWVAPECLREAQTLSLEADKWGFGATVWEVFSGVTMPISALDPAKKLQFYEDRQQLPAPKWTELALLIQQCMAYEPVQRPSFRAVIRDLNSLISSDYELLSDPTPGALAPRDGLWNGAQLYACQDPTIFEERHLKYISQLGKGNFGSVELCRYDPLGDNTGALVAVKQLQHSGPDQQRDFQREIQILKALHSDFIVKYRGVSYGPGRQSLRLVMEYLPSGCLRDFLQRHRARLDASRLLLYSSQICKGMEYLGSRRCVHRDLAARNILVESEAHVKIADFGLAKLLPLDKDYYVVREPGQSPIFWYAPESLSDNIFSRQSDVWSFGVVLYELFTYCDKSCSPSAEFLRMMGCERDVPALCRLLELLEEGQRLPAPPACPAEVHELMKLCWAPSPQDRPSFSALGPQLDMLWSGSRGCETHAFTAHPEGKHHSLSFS

[14] = Oral bioavailability in Sprague-Dawley rat at 3 mg/kg measured up to 24 hrs by HPLC analysis; type: ADME, organism-based; conditions: in vivo
Mus musculus [15] = assay: […] activity in ovalbumin-immunized C57Bl6 mouse assessed as reduction in skin swelling at 60 mg/kg, po administered 2 h prior to OVA immunization and measured after 5 hrs by caliper method relative to control; type: functional; set-up: scale not given: the % may be the effect or the level left; how it was run: as §4
Rattus norvegicus = assay: as §1; type: functional; how it was run: as §2
[16] = target: Receptor tyrosine-protein kinase erbB-4 (Homo sapiens, UniProt Q15303); assay: Inhibition of ERBB4 (unknown origin)
[17] = target: T1, Tyrosine-protein kinase BTK; assay: Irreversible inhibition of human BTK kinase domain by LC/MS analysis
[18] = target: Receptor tyrosine-protein kinase erbB-2 (Homo sapiens) (UniProt P04626); assay: Inhibition of ERBB2 (unknown origin)
[19] = Intrinsic clearance in mouse liver microsomes; type: ADME, Microsome
[20] = target: T3, Epidermal growth factor receptor (Homo sapiens, UniProt P00533); assay: Inhibition of EGF-induced EGFR phosphorylation in human A431 cells preincubated for 24 hrs followed by EGF stimulation and measured after 10 mins by HTRF based immunoassay; type: cell-based
[21] = target: T3, Epidermal growth factor receptor; assay: Inhibition of EGFR (unknown origin)
[22] = Terminal plasma concentration in ovalbumin-immunized C57Bl6 mouse at 30 mg/kg, po administered 2 h prior to OVA immunization and measured after 5 hrs; type: ADME, organism-based; conditions: read-out: Cp(T)
How it was run: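 Mice received a single oral dose 2 h before induction of the reverse passive Arthus reaction, which was intravenous ovalbumin followed by intradermal polyclonal IgG anti-OVA antibody. Terminal blood compound concentration was measured 5 h after dosing and reported in nM.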

Mus musculus [23] = assay: […] activity in ovalbumin-immunized C57Bl6 mouse assessed as reduction in skin swelling at 30 mg/kg, po administered 2 h prior to OVA immunization and measured after 5 hrs by caliper method relative to control; type: functional; set-up: scale not given: the % may be the effect or the level left; how it was run: as §4

T1 sequence (Q06187 whole entry): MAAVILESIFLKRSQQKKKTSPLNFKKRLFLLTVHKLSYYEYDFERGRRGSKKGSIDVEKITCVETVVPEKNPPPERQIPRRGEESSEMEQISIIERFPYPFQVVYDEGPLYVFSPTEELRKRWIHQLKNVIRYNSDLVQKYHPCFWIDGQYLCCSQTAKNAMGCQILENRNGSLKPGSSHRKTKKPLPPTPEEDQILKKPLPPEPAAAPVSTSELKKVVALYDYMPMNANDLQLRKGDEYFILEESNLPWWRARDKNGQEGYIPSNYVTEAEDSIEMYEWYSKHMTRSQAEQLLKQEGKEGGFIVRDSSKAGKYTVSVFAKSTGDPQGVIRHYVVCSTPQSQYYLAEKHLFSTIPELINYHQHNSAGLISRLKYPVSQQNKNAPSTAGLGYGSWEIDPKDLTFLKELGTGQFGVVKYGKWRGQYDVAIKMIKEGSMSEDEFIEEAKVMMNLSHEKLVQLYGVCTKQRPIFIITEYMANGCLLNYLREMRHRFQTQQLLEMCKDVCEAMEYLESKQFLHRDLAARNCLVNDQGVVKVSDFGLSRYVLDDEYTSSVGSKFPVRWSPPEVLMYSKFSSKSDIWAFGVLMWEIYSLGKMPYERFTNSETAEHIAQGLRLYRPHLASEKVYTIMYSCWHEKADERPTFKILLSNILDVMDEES
T3 sequence (P00533 whole entry): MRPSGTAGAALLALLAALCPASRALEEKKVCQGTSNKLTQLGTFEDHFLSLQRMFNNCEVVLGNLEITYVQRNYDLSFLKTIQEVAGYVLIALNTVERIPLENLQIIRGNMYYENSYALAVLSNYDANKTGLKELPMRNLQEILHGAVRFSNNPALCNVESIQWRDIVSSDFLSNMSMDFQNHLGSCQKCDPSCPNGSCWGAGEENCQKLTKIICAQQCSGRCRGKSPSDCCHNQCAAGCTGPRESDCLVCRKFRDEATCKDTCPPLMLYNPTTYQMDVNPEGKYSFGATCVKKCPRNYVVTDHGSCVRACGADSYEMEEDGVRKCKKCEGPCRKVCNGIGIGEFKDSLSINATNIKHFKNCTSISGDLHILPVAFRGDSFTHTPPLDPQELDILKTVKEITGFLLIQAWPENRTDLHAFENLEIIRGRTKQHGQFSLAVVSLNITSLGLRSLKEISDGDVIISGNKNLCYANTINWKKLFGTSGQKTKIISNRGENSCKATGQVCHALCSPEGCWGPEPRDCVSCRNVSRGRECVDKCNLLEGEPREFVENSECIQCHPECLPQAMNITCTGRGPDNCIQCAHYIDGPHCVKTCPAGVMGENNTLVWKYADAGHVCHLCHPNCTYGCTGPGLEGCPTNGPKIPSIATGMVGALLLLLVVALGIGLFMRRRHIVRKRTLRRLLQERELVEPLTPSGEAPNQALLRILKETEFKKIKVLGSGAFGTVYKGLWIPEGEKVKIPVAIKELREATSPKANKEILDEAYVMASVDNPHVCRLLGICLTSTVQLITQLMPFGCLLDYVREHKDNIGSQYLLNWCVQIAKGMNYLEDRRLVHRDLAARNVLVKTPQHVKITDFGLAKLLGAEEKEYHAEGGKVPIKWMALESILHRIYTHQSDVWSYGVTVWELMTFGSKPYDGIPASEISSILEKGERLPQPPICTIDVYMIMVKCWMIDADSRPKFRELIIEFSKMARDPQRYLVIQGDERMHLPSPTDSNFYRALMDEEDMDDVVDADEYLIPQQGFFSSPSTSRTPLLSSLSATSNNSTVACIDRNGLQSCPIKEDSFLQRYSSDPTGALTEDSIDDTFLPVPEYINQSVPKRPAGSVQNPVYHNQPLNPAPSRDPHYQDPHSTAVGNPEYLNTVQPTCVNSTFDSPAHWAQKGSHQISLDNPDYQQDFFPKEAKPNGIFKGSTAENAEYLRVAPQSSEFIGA
Chain of Receptor tyrosine-protein kinase erbB-2 (Homo sapiens) (P04626 whole entry): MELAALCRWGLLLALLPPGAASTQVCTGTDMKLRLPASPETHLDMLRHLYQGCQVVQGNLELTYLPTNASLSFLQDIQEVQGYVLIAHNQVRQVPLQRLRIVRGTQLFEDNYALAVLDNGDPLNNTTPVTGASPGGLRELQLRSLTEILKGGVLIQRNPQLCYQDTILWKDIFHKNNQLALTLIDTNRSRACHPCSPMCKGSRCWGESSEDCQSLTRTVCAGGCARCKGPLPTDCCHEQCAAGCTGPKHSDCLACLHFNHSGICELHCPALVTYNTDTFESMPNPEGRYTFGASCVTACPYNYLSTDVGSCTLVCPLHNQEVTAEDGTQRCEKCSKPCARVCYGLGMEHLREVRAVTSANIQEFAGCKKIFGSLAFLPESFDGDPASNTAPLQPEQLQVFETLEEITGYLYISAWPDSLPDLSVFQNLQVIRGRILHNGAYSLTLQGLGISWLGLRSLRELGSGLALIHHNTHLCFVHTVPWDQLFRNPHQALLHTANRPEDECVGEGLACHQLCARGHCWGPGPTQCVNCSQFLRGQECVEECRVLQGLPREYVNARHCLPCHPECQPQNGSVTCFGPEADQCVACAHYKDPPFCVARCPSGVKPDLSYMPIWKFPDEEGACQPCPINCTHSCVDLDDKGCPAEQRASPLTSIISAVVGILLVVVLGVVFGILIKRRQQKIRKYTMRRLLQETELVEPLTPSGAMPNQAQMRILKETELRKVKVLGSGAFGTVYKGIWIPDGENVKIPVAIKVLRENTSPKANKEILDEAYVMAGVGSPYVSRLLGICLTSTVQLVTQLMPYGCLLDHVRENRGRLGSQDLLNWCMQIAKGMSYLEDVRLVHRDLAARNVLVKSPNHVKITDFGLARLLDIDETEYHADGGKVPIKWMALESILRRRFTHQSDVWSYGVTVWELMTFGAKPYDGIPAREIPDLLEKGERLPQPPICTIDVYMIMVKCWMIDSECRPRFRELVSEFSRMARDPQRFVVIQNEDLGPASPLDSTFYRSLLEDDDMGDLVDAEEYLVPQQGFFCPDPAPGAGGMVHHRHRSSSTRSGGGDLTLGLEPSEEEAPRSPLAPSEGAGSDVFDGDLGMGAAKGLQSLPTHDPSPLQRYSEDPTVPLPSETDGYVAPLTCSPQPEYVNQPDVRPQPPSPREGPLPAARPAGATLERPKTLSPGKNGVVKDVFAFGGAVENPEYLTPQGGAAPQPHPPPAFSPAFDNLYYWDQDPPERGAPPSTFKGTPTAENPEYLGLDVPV
Chain of Receptor tyrosine-protein kinase erbB-4 (Q15303 whole entry, the tested form may be a part): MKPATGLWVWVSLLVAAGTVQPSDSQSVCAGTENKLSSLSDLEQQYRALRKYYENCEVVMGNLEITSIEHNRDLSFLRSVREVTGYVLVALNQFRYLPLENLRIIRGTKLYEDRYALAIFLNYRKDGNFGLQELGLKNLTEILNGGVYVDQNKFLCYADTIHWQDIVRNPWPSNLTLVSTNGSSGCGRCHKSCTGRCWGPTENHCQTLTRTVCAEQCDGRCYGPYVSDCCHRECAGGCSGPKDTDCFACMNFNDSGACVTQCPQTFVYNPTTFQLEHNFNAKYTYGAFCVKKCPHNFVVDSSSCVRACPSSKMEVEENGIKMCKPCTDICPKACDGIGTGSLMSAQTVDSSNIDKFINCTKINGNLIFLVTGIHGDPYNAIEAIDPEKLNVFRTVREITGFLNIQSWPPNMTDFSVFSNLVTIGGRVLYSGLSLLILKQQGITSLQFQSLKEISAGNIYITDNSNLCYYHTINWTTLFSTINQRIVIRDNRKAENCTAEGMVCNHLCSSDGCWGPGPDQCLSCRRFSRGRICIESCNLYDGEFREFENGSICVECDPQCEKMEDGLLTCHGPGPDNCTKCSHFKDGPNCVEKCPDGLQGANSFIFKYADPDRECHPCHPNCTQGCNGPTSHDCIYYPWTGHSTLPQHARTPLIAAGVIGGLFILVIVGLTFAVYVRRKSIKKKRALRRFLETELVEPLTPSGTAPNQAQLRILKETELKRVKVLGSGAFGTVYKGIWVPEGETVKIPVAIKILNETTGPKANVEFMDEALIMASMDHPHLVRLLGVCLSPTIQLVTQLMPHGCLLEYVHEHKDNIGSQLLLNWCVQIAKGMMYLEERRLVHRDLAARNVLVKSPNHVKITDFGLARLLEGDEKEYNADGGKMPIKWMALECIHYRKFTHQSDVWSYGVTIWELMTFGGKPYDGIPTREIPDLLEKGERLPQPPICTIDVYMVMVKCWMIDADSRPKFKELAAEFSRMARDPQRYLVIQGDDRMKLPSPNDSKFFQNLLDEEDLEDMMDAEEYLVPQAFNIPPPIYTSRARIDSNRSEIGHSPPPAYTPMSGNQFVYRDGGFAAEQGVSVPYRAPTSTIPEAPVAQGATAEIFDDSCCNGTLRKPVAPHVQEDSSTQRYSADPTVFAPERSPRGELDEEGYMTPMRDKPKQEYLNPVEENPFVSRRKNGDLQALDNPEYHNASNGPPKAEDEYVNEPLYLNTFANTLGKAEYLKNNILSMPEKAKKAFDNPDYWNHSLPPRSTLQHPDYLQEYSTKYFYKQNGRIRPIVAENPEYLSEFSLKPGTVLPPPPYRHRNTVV

Compound: C=CC(=O)N(C)C(=O)Cc1c[nH]c2ncnc(-c3cc(F)cc(NC(=O)c4ccc(C5CC5)cc4)c3C)c12
- Intrinsic clearance (CLint) [1]: 98 µL/min/mg
- clearance [2]: 300 mL/min/kg
- Intrinsic clearance (CLint) [3]: 39 µL/min/mg
- Activity [4]: 44%
- IC50 [5]: 0.016 µM
- IC50 [6]: 0.0012 µM

Compound: C/C=C/C(=O)N1CC=C(c2c[nH]c3ncnc(-c4cc(F)cc(NC(=O)c5ccc(C6CC6)cc5)c4C)c23)CC1
- Intrinsic clearance (CLint) [1]: 127 µL/min/mg
- clearance [2]: > 300 mL/min/kg
- Intrinsic clearance (CLint) [3]: 459 µL/min/mg
- Activity [4]: 70%
- IC50 [5]: 0.066 µM
- IC50 [6]: 0.006 µM

Compound: C=CC(=O)N1CCCC(c2c[nH]c3ncnc(-c4cc(F)cc(NC(=O)c5ccc(C6CC6)cc5)c4C)c23)C1 (stereo not given)
- Intrinsic clearance (CLint) [1]: > 700 µL/min/mg
- Intrinsic clearance (CLint) [3]: 603 µL/min/mg
- IC50 [5]: 8 µM
- IC50 [6]: 0.39 µM

Compound: CCC(=O)N(C)Cc1c[nH]c2ncnc(-c3cccc(NC(=O)c4ccc(C(C)(C)C)cc4)c3C)c12
- IC50 [6]: 3.9 µM

Compound: C=CC(=O)N1CCC(c2c[nH]c3ncnc(-c4cc(F)cc(NC(=O)c5ccc(C6CC6)cc5)c4C)c23)C1 (stereo not given)
- Intrinsic clearance (CLint) [1]: 171 µL/min/mg
- Intrinsic clearance (CLint) [3]: 111 µL/min/mg
- IC50 [5]: 0.225 µM
- IC50 [6]: 0.005 µM

Compound: C=CC(=O)N(C)Cc1c[nH]c2ncnc(-c3cccc(NC(=O)c4ccc(C5CC5)cc4)c3C)c12
- Intrinsic clearance (CLint) [1]: 578 µL/min/mg
- Intrinsic clearance (CLint) [3]: 252 µL/min/mg
- IC50 [5]: 7.47 µM
- IC50 [6]: 0.19 µM

Compound: C=CC(=O)N(C)Cc1c[nH]c2ncnc(-c3cc(F)cc(NC(=O)c4ccc(C5CC5)cc4)c3C)c12
- Intrinsic clearance (CLint) [1]: > 700 µL/min/mg
- Intrinsic clearance (CLint) [3]: 308 µL/min/mg
- IC50 [5]: 1.26 µM
- IC50 [6]: 0.026 µM

Compound: C=CC(=O)N(C)Cc1c[nH]c2ncnc(-c3cccc(NC(=O)c4ccc(C(C)(C)C)cc4)c3C)c12
- concentration at 2 h [7]: 14 nM
- IC50 [8]: 0.08 µM
- Activity (Mus musculus [9]): Dose-dependent effect
- Intrinsic clearance (CLint) [1]: 693 µL/min/mg
- concentration at 2 h [10]: 4 nM
- concentration at 2 h [11]: 118 nM
- CL/F [12]: > 300 mL/min/kg
- inhibition [13]: inactive
- bioavailability [14]: 2%
- Intrinsic clearance (CLint) [3]: > 700 µL/min/mg
- Activity (Mus musculus [15]): 65%
- Activity (Rattus norvegicus): inactive
- IC50 [16]: > 10 µM
- inhibition [17]: Active
- IC50 [5]: 0.934 µM
- inhibition [18]: inactive
- CLH [19]: 554 µL/min/mg
- IC50 [20]: > 8 µM
- IC50 [21]: > 10 µM

Compound: C=CC(=O)N1CC=C(c2c[nH]c3ncnc(-c4cc(F)cc(NC(=O)c5ccc(C6CC6)cc5)c4C)c23)CC1
- Intrinsic clearance (CLint) [1]: 408 µL/min/mg
- clearance [2]: > 300 mL/min/kg
- Intrinsic clearance (CLint) [3]: 660 µL/min/mg
- Activity [4]: 96%

Compound: C=CC(=O)N1CCC(c2c[nH]c3ncnc(-c4cc(F)cc(NC(=O)c5ccc(C6CC6)cc5)c4C)c23)CC1
- Intrinsic clearance (CLint) [1]: 578 µL/min/mg
- Intrinsic clearance (CLint) [3]: 126 µL/min/mg
- IC50 [5]: 0.019 µM
- IC50 [6]: 0.001 µM

Compound: C=CC(=O)N1CC(O)(c2c[nH]c3ncnc(-c4cc(F)cc(NC(=O)c5ccc(C6CC6)cc5)c4C)c23)C1
- Intrinsic clearance (CLint) [1]: 41 µL/min/mg
- clearance [2]: 183 mL/min/kg
- Intrinsic clearance (CLint) [3]: 3 µL/min/mg
- IC50 [5]: 0.303 µM
- IC50 [6]: 0.0014 µM

Compound: C=CC(=O)N1CCC[C@@H](n2nc(-c3ccc(Oc4ccccc4)cc3)c3c(N)ncnc32)C1 [IBRUTINIB]
- concentration at 2 h [22]: 187 nM
- Activity [4]: 93%
- Activity (Mus musculus [23]): 84%

Compound: Cc1c(NC(=O)c2ccc(C3CC3)cc2)cc(F)cc1-c1ncnc2[nH]cc(C3=CCN(C(=O)/C=C/CN4CCCC4)CC3)c12
- Intrinsic clearance (CLint) [1]: 628 µL/min/mg
- clearance [2]: 176 mL/min/kg
- Intrinsic clearance (CLint) [3]: > 700 µL/min/mg
- Activity (Rattus norvegicus): inactive
- IC50 [5]: 0.026 µM
- IC50 [6]: 0.0006 µM
